Screening results as filed in PubChem.
Shown are actives, neighbours in structure and some others; about 2% of the full set was active somewhere.
NR2E3 ag-1 = NR2E3 (human) agonism. GST-NR2E3/biotin-RetCOR TR-FRET, 1536-well. inhibition of corepressor binding, % at 4.78 µM. 320,000 tested, 0.12% active. Q9Y5X4;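 active means percent inhibition above the cutoff of mean plus 3 SD of all tested compounds, set per screening campaign, cut at about 20% in these data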;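 further: 0% = DMSO wells and 100% = biotin wells as full block of FRET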
Target sequence (Q9Y5X4 whole entry, looked up): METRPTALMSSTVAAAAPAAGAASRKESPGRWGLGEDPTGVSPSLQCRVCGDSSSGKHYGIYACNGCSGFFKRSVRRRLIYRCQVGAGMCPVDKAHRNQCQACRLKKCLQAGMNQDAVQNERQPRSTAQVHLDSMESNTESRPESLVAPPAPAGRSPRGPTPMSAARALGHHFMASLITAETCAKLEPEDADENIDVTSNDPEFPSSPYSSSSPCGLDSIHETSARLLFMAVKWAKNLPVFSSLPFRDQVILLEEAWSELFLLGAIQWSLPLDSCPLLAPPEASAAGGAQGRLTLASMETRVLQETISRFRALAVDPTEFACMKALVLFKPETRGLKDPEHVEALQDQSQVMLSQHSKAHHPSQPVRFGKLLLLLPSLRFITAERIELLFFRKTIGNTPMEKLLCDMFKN
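system = GST-tagged NR2E3 plus biotinylated RetCOR corepressor | input = 1.35 nM GST-NR2E3 | also added = 7 nM biotin-RetCOR | schedule = 5 h incubation at 4 °C | measured by = TR-FRET with europium anti-GST and streptavidin-D2, 340 nm excitation | read-out = percent loss of FRET ratio relative to control wells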
NR1D1 modulator = modulates human Rev-erb alpha binding to DNA. P20393. Rev-erbα–FITC-DNA binding, fluorescence polarization, 90 min. activity, % at 10 µM. 370,000 tested, 0.79% active. AID 1259318;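 active means activity above about 14%, limit read from the data; passing the limit was not always enough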;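 further: 0% = DMSO wells with 35 nM protein and 100% = DMSO wells with 750 nM protein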
NR2E3 ag-2 = human photoreceptor-specific nuclear receptor agonism; 360,000 tested, 0.35% active; inhibition of corepressor binding, % at 3.98 µM; CHO-S Gal4-NCOR/VP16-NR2E3 two-hybrid, luciferase; Q9Y5X4;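 active means inhibition above the mean of all tested compounds plus 3 SD, cut at about 70% in these data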;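 further: 0% = DMSO with NR2E3 transfected cells and 100% = cells lacking NR2E3 construct; higher means lower luciferase signal from less NR2E3 corepressor binding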
PG9 Ab binder = binds the HIV-1 gp120 antibody PG9; TR-FRET gp120-PG9 antibody binding; inhibition, % at 6.7 µM; 360,000 tested, 0.43% active; AID 624416; in the data active means inhibition above about 8.5%
Neddylation inh = inhibitors of human cullin neddylation; P61081+Q13564; TR-FRET cullin neddylation, biochemical; calls only at 25 µM; 360,000 tested, 0.58% active; AID 651699; in the data active means inhibition above about 36%
Neddyl conf = confirmation of human cullin neddylation inhibitors. shares compounds with Neddylation inh. TR-FRET cullin neddylation biochemical assay. calls only at 25 µM. 1,800 tested, 13% active. AID 652217; in the data active means inhibition above about 40%;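 further: neddylation substrate is the cullin 1 ring ligase complex with SKP2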
The depositor's hits bear a star; i = inactive; nt = no result given; + = active, no number; ! = a repeat was not active.

SMILES	NR2E3 ag-1	NR1D1 modulator	NR2E3 ag-2	PG9 Ab binder	Neddylation inh	Neddyl conf
N#Cc1nc(-c2ccco2)oc1NCCN1CCOCC1	1	-1	8	1	+	i
COC(=O)c1ccccc1NC(=O)N1CCCC1	3	-2	-6	2	+	i
Cc1sc(NC(=O)c2ccco2)c(C(c2ccccc2)N2CCC(C)CC2)c1C (stereo not given)	1	-3	-22	0	+	nt
CCOc1ccc2oc(C(=O)NNC(=O)c3csc(N4CCOCC4)n3)c(C)c2c1	-1	-4	-1	1	+	i
Cc1cc(C)c2c(N)c(C(=O)c3cccc(Cl)c3)sc2n1	2	-1	37	-2	+	i
CC1=C(C(=O)N2CCCCCC2)CC(CC(=O)NCCN2CCOCC2)C(=O)N1Cc1ccc(F)cc1 (stereo not given)	nt	-3	-2	1	i	nt
O=c1oc2cccnc2n1CCS(=O)(=O)c1ccc(F)cc1	4	-4	12	-1	+	i
c1ccc(CN2CCN(c3nc(N4CCOCC4)c4ccccc4n3)CC2)cc1	0	-1	-40	-1	i	nt
CCOc1ccc(/C=N/NC(=O)c2cc3ccccc3cc2OC)cc1	3	-2	-73	-3	+	i
CCc1nnc(NC(=O)CSc2nnc(COc3ccccc3)n2-c2ccc(C)cc2)s1	-1	3	-26	-3	i	nt
CCOC(=O)/C=c1\s/c(=C\c2ccc3c(c2)OCCO3)c(=O)n1CC(=O)NCC1CCCO1 (stereo not given)	3	1	-29	-1	+	i
CC1CCc2c(sc(NC(=O)CSc3nc4c(c(C(F)(F)F)n3)CCc3ccccc3-4)c2C(N)=O)C1 (stereo not given)	-3	5	5	-1	i	nt
CCc1ccc(-c2cc(C(=O)Nc3c(C)n(C)n(-c4ccccc4)c3=O)c3ccccc3n2)s1	0	4	-30	nt	+	i
O=C(O)c1ccc(/C=N/NC(=O)c2cc3c(ccc4ccccc43)o2)cc1	2	-6	-7	-2	+	i
N#CC1=C(N)Oc2c(ccc3cccnc23)C1c1cccnc1 (stereo not given)	0	-3	-14	-2	+	i
Cc1ccc(C(=O)C2=C(O)C(=O)N(Cc3cccnc3)C2c2cccc([N+](=O)[O-])c2)o1 (stereo not given)	2	0	9	-1	i	nt
COc1ccc(-c2oc(=O)c3cc(OC)c(OC)cc3c2-c2ccc3c(c2)OCO3)cc1	nt	-4	-3	-1	i	nt
CCNC(=O)COC(=O)c1cc(-c2ccc(OC)cc2)nc2ccccc12	2	-2	-55	-1	+	nt
N#CCCN(C(=O)COC(=O)COc1ccccc1Cc1ccccc1)c1ccccc1	0	-3	-26	1	i	nt
CCOC(=O)CC[C@@]1(C(=O)OCC)C[C@@H](CC(=O)N2CCOCC2)C(=O)N2CCCC=C21	nt	1	nt	nt	nt	nt
CC(=O)Nc1cncc(-c2cccc(S(C)(=O)=O)c2)n1	nt	-6	-31	0	i	nt
COc1cc2c(cc1OC)/C(=C/C(=O)c1ccc(C)cc1)NCC2	nt	-2	-31	1	+	i
CCCCN1C(=O)N2Cc3ccccc3C2CS1(=O)=O (stereo not given)	nt	0	nt	nt	nt	nt
CC(C)c1ccc(CC(=O)N2CCC2(C)C(=O)Nc2cnc3ccccc3c2)cc1 (stereo not given)	nt	-7	20	-1	i	nt
CCc1nc(N2CCN(Cc3ccc4c(c3)OCO4)CC2)c2oc3ccccc3c2n1	-1	0	-55	1	+	i
SMILES	NR2E3 ag-1	NR1D1 modulator	NR2E3 ag-2	PG9 Ab binder	Neddylation inh	Neddyl conf
O=C(NCc1ccncc1)Nc1ccc2c(c1)OCO2	2	-4	-7	-1	i	nt
COc1ccc2oc(C(=O)NNC(=O)c3ccc(F)cc3)c(C)c2c1	-2	3	-50	-4	+	nt
Cc1ccc(S(=O)(=O)/N=C2/C=C(Sc3ncn[nH]3)C(=O)c3ccccc32)cc1	7	nt	106*	nt	i	nt
CCOc1ccc2[nH]c(=O)c(CN(Cc3cccs3)C(CC)c3nnnn3C(C)(C)CC)cc2c1 (stereo not given)	nt	1	-7	-2	+	i
Cc1sc2ncnc(SCC(=O)NC(C)(C)C)c2c1C	4	1	-3	1	i	nt
O=C(/C=C/c1ccccc1)Nc1ccc2c(c1)C(=O)NC2=O	-2	2	1	0	+	nt
FC(F)(F)c1cccc(OCC2CNC(=S)O2)c1 (stereo not given)	1	4	-36	0	i	nt
C/C(=N\NC(=O)c1nnn(-c2nonc2N)c1CN1CCCCC1)c1ccccc1O	-5	-3	-16	2	+	nt
CC(O)CN1CCN(C(=O)CN2C(=O)NC(c3ccccc3)(c3ccccc3)C2=O)CC1 (stereo not given)	-2	5	-11	1	i	nt
COC(=O)C1=C(C)NC(C)=C(C(=O)OC)C1C(=O)OCC(=O)N1c2ccccc2CC1C (stereo not given)	0	5	-8	-1	+!	nt
COc1ccc(/C=C/c2nnc(NC(C)=O)s2)cc1	-2	-4	-150	-1	+	i
CC(=O)c1ccc(N2CCN(CC(=O)N(C3CC3)C3CCS(=O)(=O)C3)CC2)c(F)c1 (stereo not given)	0	4	-38	1	i	nt
COc1ccc(CCNC(=O)C2(C)CCC(=O)N2Cc2ccc(F)cc2Cl)cc1OC (stereo not given)	2	4	-23	1	+	i
CCOC(=O)c1snc2c(=O)[nH]cnc12	1	-5	26	0	+	i
CCc1nc(N2CCCCC2)c2oc3ccccc3c2n1	2	3	-6	1	i	nt
CC(C)CCNC(=O)C(c1ccc(O)cc1)N(Cc1ccco1)C(=O)CCC(=O)Nc1nccs1 (stereo not given)	1	-5	-11	-1	i	nt
Cc1cc(-c2ccccc2)n2ncc(-c3ccccc3)c2n1	0	1	-43	-3	i	nt
CCOC(=O)c1c(SCC(=O)Nc2nccs2)nc(C)c(C)c1C	nt	-1	-138	0	i	nt
COCCSc1nc(N)c2c3c(sc2n1)CN(C)CC3	-1	9	-20	-3	+	i
CC[C@]12CCCN3CCc4c(n(c5ccccc45)[C@](O)(C(=O)OC)C1)[C@@H]32	1	2	-14	-2	+	i
Brc1ccc2[nH]c3c(N4CCc5ccccc5C4)ncnc3c2c1	0	nt	nt	nt	nt	nt
Cc1cc(N/C(=N/S(=O)(=O)c2ccc(F)cc2)c2ccccc2)n(-c2ccccc2)n1	-6	0	-1	-2	+	i
Nc1nc(F)nc2c1ncn2[C@@H]1O[C@H](CO)[C@@H](O)[C@@H]1O	3	2	9	-1	i	nt
